Calb FLC: affects C. albicans growth with fluconazole. C. albicans CaCi-2 (fluconazole-resistant clinical isolate) + fluconazole, Alamar Blue growth, 48 h. growth inhibition, % (no concentration beside the values). actives 0.57% (n = 300,000);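 active = growth inhibition above about 58% in most replicates, limit read from the data, passing the limit was not always enough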;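 also: all wells also contain fluconazole at 8 µg/ml as a sub-toxic cotreatment; 0% = median of DMSO wells and 100% = median of geldanamycin control wells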
HIF activator: HIF pathway transcriptional activation. activation, % at 7.5 µM (by protocol). actives 0.32% (n = 300,000). U2OS HRE-luciferase reporter, luminescence; normalized: DMSO 0%, desferrioxamine 100%. AID 1910;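 active = mean activation of at least 10% of the iron chelator positive control signal, with at least half of replicates also reaching 10%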
T cruzi inh: blocks replication of Trypanosoma cruzi; T. cruzi beta-gal in NIH3T3, luminescence, 90 h; inhibition, % (concentration not given with the values); actives 1.4% (n = 300,000); AID 1885;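 active = mean inhibition across valid replicates above about 55%, limit read from the data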;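 also: signal also drops with host cell toxicity which is not excluded here; 0% = plate median of DMSO wells and 100% = zero luminescence signal; higher percent means less beta-gal luminescence so fewer parasites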
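Incubation – ≥90 h infection period, 3 h prior cell attachment · System – NIH/3T3 fibroblasts plus reporter T. cruzi · Doses – compound pinned at 50 nL/well, DMSO · Read-out basis – percent inhibition of parasite-derived β-gal signal · Signal – luminescent β-galactosidase signal after 60 min lysis · Also added – 5000 T. cruzi trypomastigotes/well · Medium – Low-serum DMEM with 2% FBS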
HSF1 inhib: HSF1 inhibition | NIH3T3-HGL HSE-luciferase, MG132-induced, luminescence 8 h; hits give low values | activity change, negative = inhibition, % at 7.5 µM (by protocol) | actives 0.77% (n = 300,000) | AID 2098;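 active = more than half of replicate wells show activity change below -50%, luminescence cut by over half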;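 also: luciferase reports HSF-1 transcriptional activity via heat shock element; 0% = median of DMSO wells and -100% = zero luminescence signal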
HSF-1 act: increases HSF-1 driven luciferase reporter signal. NIH3T3-HGL HSF-1 luciferase reporter, MG132, 8 h; 100% = twice DMSO control signal. activation, % at 9 µM. actives 1.7% (n = 300,000);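 active = mean replicate activation of at least 50% with a set share of replicates each reaching 50%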;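 also: 0% = median of the neutral control wells and 100% = twice that signal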
Numbers without * were called inactive. A selection: hits, their analogues and other compounds. The true share with any hit is near 4.4%.

Screening C=CCOC(=O)C1=C(C)Nc2nc3ccccc3n2C1c1ccncc1 (stereo unspecified) returned Calb FLC -6, HIF activator 0, T cruzi inh 10, HSF1 inhib 46 and HSF-1 act 62*.
Screening CC1CCCN(C(=O)c2cccc(S(=O)(=O)Nc3cc(C(F)(F)F)ccc3Cl)c2)C1 (stereo unspecified) returned Calb FLC 94*, HIF activator 0, T cruzi inh 6, HSF1 inhib 17 and HSF-1 act 16.
COc1ccccc1OCCC(=O)Nc1nc(C)cs1 was read as Calb FLC 11, HIF activator 0, T cruzi inh 10, HSF1 inhib -3 and HSF-1 act 1.
For COc1ccc(C(=O)NNC(=O)c2ccc3ccccc3c2O)cc1 the results were Calb FLC 46, HIF activator -1, T cruzi inh -9, HSF1 inhib -2 and HSF-1 act 14.
For OC(CN1CCN(C(c2ccccc2)c2ccccc2)CC1)c1ccccc1 (stereo unspecified) the results were Calb FLC -4, HIF activator -61, T cruzi inh 1, HSF1 inhib -9 and HSF-1 act 12.
Screening COC(=O)[C@@H]1CCCN1C(=O)CCc1nnc(CCC2CCCCC2)o1 returned Calb FLC -14, HIF activator 1, T cruzi inh -12, HSF1 inhib 14 and HSF-1 act 28.
`Cc1cccc(Cc2cnc(N3C(=N)SC(c4ccccc4)C3=O)s2)c1` (stereo unspecified) gave Calb FLC -2, HIF activator 0, T cruzi inh -7, HSF1 inhib -1 and HSF-1 act -6.
`O=C(NCC1CCCO1)c1cc2c([nH]c3ccccc32)c(-c2cccc(Br)c2)n1` (stereo unspecified) gave Calb FLC -5, HIF activator 0, T cruzi inh 55*, HSF1 inhib 24 and HSF-1 act 34.
For O=C(NN(c1ccccc1)c1ccccc1)c1ccccc1F the results were Calb FLC -9, HIF activator 0, T cruzi inh -9, HSF1 inhib 3 and HSF-1 act 6.
Screening CC#CC[N+](C)(C)CCCCCCCCCCCC returned Calb FLC 101*, HIF activator 0, T cruzi inh 73*, HSF1 inhib 36 and HSF-1 act 89*.
For CCOC(=O)c1cc(-c2ccccc2)sc1NC(=O)CC the results were Calb FLC -3, HIF activator 0, T cruzi inh 10, HSF1 inhib -12 and HSF-1 act -10.
For Cc1ccc(-c2nc(-c3ccncc3)no2)cc1C the results were Calb FLC 12, HIF activator 2, T cruzi inh -20, HSF1 inhib 29 and HSF-1 act 60*.
`COc1ccc2nc(COC(=O)c3cccs3)c(C(C)=O)[n+]([O-])c2c1` gave Calb FLC 0, HIF activator -1, T cruzi inh -9, HSF1 inhib -54* and HSF-1 act -63.
For CN1C(=O)/C(=C/c2cn(CC(=O)NCc3ccco3)c3ccccc23)NC1=S the results were Calb FLC -1, HIF activator 4, T cruzi inh 10, HSF1 inhib 1 and HSF-1 act 17.
For COc1ccc(OC)c(C2=NS(=O)(=O)N(C)C(C(=O)N3CCC4(CC3)OCCO4)=C2)c1 the results were Calb FLC 0, HIF activator -1, T cruzi inh 7, HSF1 inhib 3 and HSF-1 act 5.
`COc1ccc(C(=O)Nc2ccc(S(=O)(=O)N(C)c3ccccc3)cc2)cc1` gave Calb FLC -6, HIF activator 2, T cruzi inh 6, HSF1 inhib 8 and HSF-1 act 28.
Cc1cc(C)nc(-n2nc(C)c3c(C(=O)O)cc(-c4cccc(Br)c4)nc32)n1 was read as Calb FLC 3, HIF activator 0, T cruzi inh 5, HSF1 inhib -5 and HSF-1 act 3.
COc1ccc(-c2csc(-c3ccccc3)n2)c(OC)c1 was read as Calb FLC 99*, HIF activator 1, T cruzi inh -9, HSF1 inhib 17 and HSF-1 act 54*.
For Cc1cc(F)ccc1NCc1cc2c(cc1[N+](=O)[O-])OCO2 the results were Calb FLC 9, HIF activator -1, T cruzi inh -13, HSF1 inhib 17 and HSF-1 act 53*.
For O=C(Nc1nc(-c2ccccc2)cs1)C1CCCN(S(=O)(=O)c2ccccc2)C1 (stereo unspecified) the results were Calb FLC -2, HIF activator 0, T cruzi inh 61*, HSF1 inhib 6 and HSF-1 act 10.
Screening CC12COC3(C(=O)Nc4ccc5ccccc5c4)CC1CCC32C (stereo unspecified) returned Calb FLC 1, HIF activator 1, T cruzi inh 13, HSF1 inhib 31 and HSF-1 act 62*.
For Cc1ccccc1OCC(=O)Nc1ccc(N2CCN(S(C)(=O)=O)CC2)cc1 the results were Calb FLC 9, HIF activator 0, T cruzi inh -22, HSF1 inhib 5 and HSF-1 act 39.
For CCCc1ccc(OCc2nc(-c3ccc(NC(=O)c4cccs4)cc3)no2)cc1 the results were Calb FLC -3, HIF activator 1, T cruzi inh 17, HSF1 inhib 43 and HSF-1 act 58*.
O=C(N/N=C/c1cnc2ccccc2n1)c1cccc(F)c1 was read as Calb FLC inconclusive, HIF activator 3, T cruzi inh 5, HSF1 inhib -7 and HSF-1 act 10.
`CCOC(=O)N1CCN(S(=O)(=O)c2ccc3c(c2)SCC(=O)N3)CC1` gave Calb FLC inconclusive, HIF activator -1, T cruzi inh 1, HSF1 inhib -3 and HSF-1 act -7.
For CC1CN(c2nc3ccccc3nc2C(C#N)C(=O)NC2CCCCC2)CC(C)O1 (stereo unspecified) the results were Calb FLC -3, HIF activator 0, T cruzi inh 25, HSF1 inhib -16 and HSF-1 act -17.
For COc1ccc(O)c(/C=N/NC(=S)Nc2cccc(S(=O)(=O)N(C)C)c2)c1 the results were Calb FLC -4, HIF activator 42*, T cruzi inh 9, HSF1 inhib -4 and HSF-1 act 1.
Cc1cc(C)c2c(c1)/C(=N/NS(=O)(=O)c1ccc(Br)cc1)CCC2 was read as Calb FLC 2, HIF activator 0, T cruzi inh 11, HSF1 inhib -54* and HSF-1 act -67.
For CC(C)CN1C(=O)NC(NS(=O)(=O)c2ccc(N)cc2)(C(F)(F)F)C1=O (stereo unspecified) the results were Calb FLC 2, HIF activator 0, T cruzi inh -10, HSF1 inhib 3 and HSF-1 act 14.
For Cc1ccc(-n2c(=O)c3ccccc3n(CC(=O)C(C)(C)C)c2=O)cc1 the results were Calb FLC -2, HIF activator 0, T cruzi inh 1, HSF1 inhib -3 and HSF-1 act -16.
